Assay results taken from publication PMC3258117 (Journal of Medicinal Chemistry, 2011).
Read-outs that look alike come from different tables or passages of the source.

Legend:
[1] = system: T. cruzi Tulahuen C4 amastigotes; assay: In vitro growth inhibition of T. cruzi amastigotes in infected L6 myoblasts; format: cell-based, Trypanosoma cruzi; conditions: for activity designation against T. cruzi: classes by IC50 criteria of b15; for fold increase of T. cruzi IC50 compared to the nitro-containing analog: non-nitro triazoles 19 and 31 versus 17 and 29
[2] = Reduction potential by cyclic voltammetry; format: physicochemical; conditions: cyclic voltammetry relative to Ag/AgCl
In short: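 Half-wave reduction potentials (E1/2) measured by cyclic voltammetry against an Ag/AgCl reference electrode, using a carbon mesh working electrode and a Pt wire counter electrode. The supporting electrolyte was 0.1M tetrabutylammonium hexafluorophosphate (TBAPF6).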

[3] = system: T.b. rhodesiense STIB 900 trypomastigotes; assay: In vitro growth inhibition of T. b. rhodesiense bloodstream form trypomastigotes; format: cell-based, Trypanosoma brucei rhodesiense; conditions: for activity designation against T.b. rhodesiense: classes by IC50 criteria of b15
[4] = system: T. cruzi; conditions: 2 mg/kg/day for 50 days, mice, acute phase of infection; cited from earlier work
[5] = 15 mg/kg given i.p. for 30 days; cited from earlier work
[6] = system: L. donovani MHOM-ET-67/L82 axenic amastigotes; assay: In vitro growth inhibition of axenically cultured L. donovani amastigotes; format: cell-based, Leishmania donovani; conditions: SI = IC50 in L6 cells / IC50 in parasites
[7] = system: L6 cells (rat skeletal myoblasts); assay: Cytotoxicity assessment using L6 cells; format: cell-based; conditions: read-out: Cytotox. L6 IC-50
[8] = cited from earlier work
[9] = SI = IC50 in L6 cells / IC50 in parasites

## Cl.O=[N+]([O-])c1ncn(CCCNCc2cc(C(F)(F)F)cc(C(F)(F)F)c2)n1 [Compound 29, {[3,5-bis(Trifluoromethyl)phenyl]methyl}[3-(3-nitro-1H-1,2,4-triazol-1-yl)propyl]amine hydrochloride]
[1]
  activity designation against T. cruzi: active
[2]; in DMSO
  E1/2 reduction potential: -1.07 V

## Cl.Cl.O=[N+]([O-])c1ncn(CCCN2CCN(Cc3ccc(C(F)(F)F)cc3)CC2)n1 [Compound 40, 1-[3-(3-Nitro-1H-1,2,4-triazol-1-yl)propyl]-4-{[4-(trifluoromethyl)phenyl]methyl}piperazine dihydrochloride]
[1]; Table 2, T. cruzi, IC50 in L6 cells / IC50 in parasites
  SI: >562

## Cl.O=[N+]([O-])c1ncn(CCCN(Cc2ccc(C(F)(F)F)cc2)Cc2ccc(C(F)(F)F)cc2)n1 [Compound 38, [3-(3-Nitro-1H-1,2,4-triazol-1-yl)propyl]bis({[4-(trifluoromethyl)phenyl]methyl})amine hydrochloride]
[3]
  activity designation against T.b. rhodesiense: active
[1]
  activity designation against T. cruzi: active
[2]; in DMSO
  E1/2 reduction potential: -1.06 V

## Cl.O=[N+]([O-])c1ncn(CCCNc2c3ccccc3nc3ccccc23)n1 [Compound 1, 9-[(3-nitro-1H-1,2,4-triazolyl)-propylamino]acridine hydrochloride]
[4]
  fraction of cures: 20%
  peripheral parasite levels: rapid and persistent drop
[5]
  toxicity in vivo: demonstrated toxicity

## Cl.O=[N+]([O-])c1ncn(CCCNCc2ccc(C(F)(F)F)cc2)n1 [Compound 37, [3-(3-Nitro-1H-1,2,4-triazol-1-yl)propyl]({[4-(trifluoromethyl)phenyl]methyl})amine hydrochloride]
[1]
  activity designation against T. cruzi: active

## Cc1cc(NCCCn2ccnc2[N+](=O)[O-])nc(N)n1.Cl [Compound 11, 6-Methyl-4-N-[3-(2-nitro-1H-imidazol-1-yl)propyl]-pyrimidin-2,4-diamine hydrochloride]
[6]
  L. donovani axen. SI: ∼3

## 6-Methyl-4-N-[3-(2-nitro-1H-1,2,4-triazol-1-yl)propyl]-pyrimidin-2,4-diamine hydrochloride [Compound 22]
[3]; [9]
  T.b.rhodesiense SI: >131
[1]; [9]
  T. cruzi SI: >8
[1]
  activity designation against T. cruzi: moderately active (IC50 = 4.0-60 μM)
[6]
  L. donovani axen. SI: ∼3
[7]
  IC50: > 286 µM

## CC1CS(=O)(=O)CCN1/N=C/c1ccc([N+](=O)[O-])o1 (centres unmarked) [Nifurtimox, 4-(5-nitrofurfurylidenamino)-3-methylthio-morpholine-1,1-dioxide]
[8]
  E1/2 reduction potential: -0.88 V

## Cl.O=[N+]([O-])c1nccn1CCCNc1nc(-c2ccccc2)nc2ccccc12 [Compound 8, N-[3-(2-Nitro-1H-imidazol-1-yl)propyl]-2-phenylquinazolin-4-amine hydrochloride]
[2]; in DMSO
  E1/2 reduction potential: -1.03 V

## Cl.O=[N+]([O-])c1nccn1CCCNCc1cc(C(F)(F)F)cc(C(F)(F)F)c1 [Compound 26]
[6]
  L. donovani axen. SI: ∼2

## Cl.Cl.O=[N+]([O-])c1ncn(CCCN2CCN(c3ccc(C(F)(F)F)cc3)CC2)n1 [Compound 42, 1-[3-(3-Nitro-1H-1,2,4-triazol-1-yl)propyl]-4-[4-(trifluoromethyl)phenyl]piperazine dihydrochloride]
[1]; T. cruzi in vitro
  fold increased antichagasic activity compared to 40 and 41: about 10 fold

## Cl.FC(F)(F)c1cc(CNCCCCn2cncn2)cc(C(F)(F)F)c1 [Compound 31, {[3,5-bis(Trifluoromethyl)phenyl]methyl}[4-(1H-1,2,4-triazol-1-yl)butyl]amine hydrochloride]
[1]
  fold increase of T. cruzi IC50 compared to the nitro-containing analog: 730 fold

## Cl.Cl.O=[N+]([O-])c1nccn1CCCN1CCN(Cc2ccc(C(F)(F)F)cc2)CC1 [Compound 39, 1-[3-(2-Nitro-1H-imidazol-1-yl)propyl]-4-{[4-(trifluoromethyl)phenyl]methyl}piperazine dihydrochloride]
[6]
  L. donovani axen. SI: ∼1

## O=C1C(Cl)=C(NCCCn2cnc([N+](=O)[O-])n2)C(=O)c2ccccc21 [Compound 25, 2-Chloro-3-{[3-(3-nitro-1H-1,2,4-triazol-1-yl)propyl]amino}-1,4-dihydronaphthalene-1,4-dione]
[1]; 3-nitrotriazole versus its 2-nitroimidazole analog
  fold greater effect on T. cruzi growth than 2-nitroimidazole counterpart: 2 fold

## Cl.Clc1ccc2c(NCCCCn3cncn3)ccnc2c1 [Compound 19, 7-Chloro-N-[4-(1H-1,2,4-triazol-1-yl)butyl]quinolin-4-amine]
[1]
  fold increase of T. cruzi IC50 compared to the nitro-containing analog: 658 fold
[6]
  L. donovani axen. SI: ∼1

## Cl.O=[N+]([O-])c1ncn(CCCCNc2ccnc3cc(Cl)ccc23)n1 [Compound 17, 7-Chloro-N-[4-(3-nitro-1H-1,2,4-triazol-1-yl)butyl]quinolin-4-amine hydrochloride]
[3]
  activity designation against T.b. rhodesiense: active
[2]; in CH3CN
  E1/2 reduction potential: -1.18 V

## Cl.O=[N+]([O-])c1ncn(CCCNc2nc(-c3ccccc3)nc3ccccc23)n1 [Compound 20, N-[3-(3-Nitro-1H-1,2,4-triazol-1-yl)propyl]-2-phenyl-quinazolin-4-amine hydrochloride]
[2]; in DMSO
  E1/2 reduction potential: -1.04 V

## Cl.Cl.O=[N+]([O-])c1ncn(CCCCN2CCN(Cc3ccc(C(F)(F)F)cc3)CC2)n1 [Compound 41, 1-[4-(3-Nitro-1H-1,2,4-triazol-1-yl)butyl]-4-{[4-(trifluoromethyl)phenyl]methyl}piperazine dihydrochloride]
[2]; in DMSO
  E1/2 reduction potential: -1.04 V
